Experimental data published in ChEMBL document CHEMBL4138314, “Synthesis and Evaluation of N-Phenyl-3-sulfamoyl-benzamide Derivatives as Capsid Assembly Modulators Inhibiting Hepatitis B Virus (HBV)” (J Med Chem, 2018).
Converted amounts (≈) assume the structure as drawn.

Legend:
Hepatitis B virus [1] = assay: Antiviral activity against Hepatitis B virus infected in human HepG2.117 cells assessed as inhibition of viral DNA level after 3 days by real time PCR; assay type: functional, organism-based; conditions: HepG2.117, 72 h
HBV genotype D = assay: Antiviral activity against HBV genotype D infected in human HepG2.2.15 cells assessed as inhibition of viral DNA level treated twice for 3 days measured after 6 days by real time PCR; assay type: functional, organism-based; conditions: Hepatitis B virus
[2] = Drug metabolism in mouse liver microsomes at 1 uM after 15 mins by LC-MS/MS analysis; assay type: ADME, microsome; conditions: read-out: Drug metabolism
Method in brief: (§1)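 Compound incubated 15 min with human or mouse liver microsomes; stability expressed as percent turnover (metabolised) at 15 min.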

[3] = Kinetic solubility of the compound at pH 7.4 after 4 hrs by UPLC-UV analysis; assay type: physicochemical; conditions: buffer, read-out: Kinetic_solubility
[4] = Cytotoxicity against human HepG2 cells after 4 days by resazurin assay; assay type: cell-based
[5] = Drug metabolism in human liver microsomes at 1 uM after 15 mins by LC-MS/MS analysis; assay type: ADME, microsome; conditions: read-out: Drug metabolism; method in brief: as §1
Hepatitis B virus [6] = assay: Induction of HBV capsid core protein CP149 aggregation assessed as ratio between area under the curve for observed amount of core dimer and area under the curve for aggregated core protein at 20 uM after 24 hrs by size exclusion chromatographic analysis
Method in brief: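 Recombinant HBV core assembly domain (aa 1–149, Cp149) was incubated with compound at 20 µM for 24 h, with a no-compound control run in parallel. Size exclusion chromatography gave the ratio of Cp149 dimer AUC to aggregated Cp149 AUC.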

Row | EC50 (Hepatitis B virus [1]) [µM] | EC50 (HBV genotype D) [µM] | metabolised at 0.25 h, 1 µM [2] [%] | solubility kinetic at 4 h [3] [µM] | metabolised at 0.25 h, 1 µM [5] [%] | Structure (SMILES) | CC50 at 96 h [4] [µM] | Ratio (Hepatitis B virus [6])
1 | 0.66 | 0.36 | 77 | 82 (≈ 31.2 µg/mL) | 36 | O=C(Nc1ccc(F)cc1)c1cc(S(=O)(=O)NC2CCCC2)ccc1F | > 25 | 
2 | 3.63 | 0.75 | 99 | 15 (≈ 5.47 µg/mL) | 53 | CCC(CC)NS(=O)(=O)c1cccc(C(=O)Nc2ccc(F)cc2)c1 | 40.3 | 
3 | > 25 | 8 | 100 | 22 (≈ 8.28 µg/mL) | 91 | O=C(Nc1cccc(S(=O)(=O)NC2CCCCC2)c1)c1ccc(F)cc1 | > 25 | 
4 | 11.1 | 2.6 | 100 | 19 (≈ 7.15 µg/mL) | 98 | CN(C1CCCC1)S(=O)(=O)c1cccc(C(=O)Nc2ccc(F)cc2)c1 | 23.8 | 
5 | 0.96 | 0.74 | 61 | > 100 | 16 | CC(C)NS(=O)(=O)c1cccc(C(=O)Nc2ccc(F)cc2)c1 | 57.5 | 
6 | 3.03 | 4.53 | 96 | 48 (≈ 16.7 µg/mL) | 44 | O=C(Nc1ccc(F)cc1)c1cccc(S(=O)(=O)N2CCCC2)c1 | 96.9 | 
7 | 0.9 | 0.83 | 99 | 84 (≈ 29.3 µg/mL) | 51 | O=C(Nc1ccc(F)cc1)c1cccc(S(=O)(=O)NC2CCC2)c1 | 57.7 | 
8 | 1.67 | 0.93 | 48 | > 100 | 14 | O=C(Nc1ccc(F)cc1)c1cccc(S(=O)(=O)NC2CCOCC2)c1 | > 100 | 
9 | 1.36 | 0.54 | 29 | > 100 | 32 | O=C(Nc1ccc(F)cc1)c1cccc(S(=O)(=O)N[C@H]2CCOC2)c1 | > 100 | 
10 | 2.03 | 1.18 | 24 | > 100 | 21 | O=C(Nc1ccc(F)cc1)c1cccc(S(=O)(=O)N[C@@H]2CCOC2)c1 | > 100 | 
11 | 0.6 | 0.47 | 91 | 83 (≈ 30.1 µg/mL) | 50 | O=C(Nc1ccc(F)cc1)c1cccc(S(=O)(=O)NC2CCCC2)c1 | 32.7 | 
12 | 0.89 | 0.34 | 88 | 59 (≈ 20.7 µg/mL) | 21 | CC[C@@H](C)NS(=O)(=O)c1cccc(C(=O)Nc2ccc(F)cc2)c1 | 46 | 
13 | 8.63 | 0.75 | 82 | 92 (≈ 32.2 µg/mL) | 18 | CC[C@H](C)NS(=O)(=O)c1cccc(C(=O)Nc2ccc(F)cc2)c1 | 39.6 | 
14 | 1.2 | 1.2 | 93 | 92 (≈ 33.3 µg/mL) | 4 | O=C(Nc1ccc(F)cc1)c1cccc(NS(=O)(=O)C2CCCC2)c1 | > 50 | 
15 | > 25 | 28.8 |  |  |  | O=C(NC1CCCCC1)c1cc(S(=O)(=O)NC2CCCCC2)ccc1F | > 25 | 
16 | 15.3 | 1.99 | 99 | 12 (≈ 4.52 µg/mL) | 67 | Cc1ccc(NC(=O)c2cccc(S(=O)(=O)NC3CCCC3)c2)cc1F | > 25 | 
17 | 0.43 | 0.27 | 100 | 57 (≈ 20.7 µg/mL) | 88 | O=C(Nc1cccc(F)c1)c1cccc(S(=O)(=O)NC2CCCC2)c1 | > 25 | 

Row | Structure (SMILES) | EC50 (Hepatitis B virus [1]) [µM] | EC50 (HBV genotype D) [µM] | metabolised at 0.25 h, 1 µM [2] [%] | solubility kinetic at 4 h [3] [µM] | metabolised at 0.25 h, 1 µM [5] [%] | CC50 at 96 h [4] [µM] | Ratio (Hepatitis B virus [6])
18 | O=S(=O)(NC1CCCCC1)c1ccc(F)c(-c2ncc(-c3ccccc3)[nH]2)c1 | 23.3 | 1.7 | 99 | 3 (≈ 1.2 µg/mL) | 75 | 19.2 | 10.2
19 | CN(c1cccc(C(=O)Nc2ccc(F)cc2)c1)S(=O)(=O)C1CCCC1 | 16.3 | 7.5 | 99 | 53 (≈ 20 µg/mL) | 86 | 43.2 | 2
20 | CC(=O)N1CCC(NS(=O)(=O)c2cccc(C(=O)Nc3ccc(F)cc3)c2)CC1 | 4.68 | 6.77 | 23 | > 100 | 0 | > 100 | 2.9
21 | O=C(Nc1ccccc1)c1cc(S(=O)(=O)NC2CCCCC2)ccc1F | 0.6 | 0.66 | 100 | 21 (≈ 7.91 µg/mL) | 63 | > 25 | 0.1
22 | CC(=O)N1CCN(S(=O)(=O)c2cccc(C(=O)Nc3ccc(F)cc3)c2)CC1 | 6.3 | 7.1 | 52 | 86 (≈ 34.9 µg/mL) | 19 | > 100 | 0.9
23 | CC(C)(C)NS(=O)(=O)c1cccc(C(=O)Nc2ccc(F)cc2)c1 | 2.28 | 1.24 | 31 | 1 (≈ 0.35 µg/mL) | 15 | 52.5 | 0.9
24 | O=C(Nc1ccc(F)cc1)c1cccc(S(=O)(=O)NC2CCCCC2)c1 | 0.58 |  | 93 | 43 (≈ 16.2 µg/mL) | 69 | > 25 | 0.2
25 | CN(C)S(=O)(=O)c1cccc(C(=O)Nc2ccc(F)cc2)c1 | 2.99 | 5.02 | 89 | 43 (≈ 13.9 µg/mL) | 50 | > 100 | 1.4
26 | O=C(Nc1ccc(F)cc1)c1cc(S(=O)(=O)NC2CCCCC2)ccc1F | 1.3 | 0.78 | 79 | 58 (≈ 22.9 µg/mL) | 61 | > 50 | 0.3
27 | O=C(Nc1ccc(F)cc1)c1cccc(S(=O)(=O)N2CCCCC2)c1 | 2.7 | 4.5 | 99 | 9 (≈ 3.26 µg/mL) | 65 | 70.4 | 0.4
28 | O=C(Nc1ccc(F)cc1)c1cccc(NC(=O)C2CCCCC2)c1 | > 25 | 62.2 | 87 | 7 (≈ 2.38 µg/mL) | 55 | 57.7 | 7.2
29 | O=C(NCc1ccccc1)c1cc(S(=O)(=O)NC2CCCCC2)ccc1F |  | > 100 |  | 29 (≈ 11.3 µg/mL) | 74 | 93.9 | 8.4
